Assays:
Mus musculus [1] = test: Curative activity of the Compound after oral administration at a dose of 0.42 mg/kg and I.C.E. value of 0.60; format: functional
Mus musculus [2] = test: Fraction of mice that were cured after oral administration at a dose of 6.6 mg/kg and I.C.E. value of 0.56; format: functional
Mus musculus [3] = test: Curative activity of the Compound after Subcutaneous administration at a dose of 26 mg/kg and I.C.E. value of 0.82; […]; format: functional
Mus musculus [4] = test: Curative activity of the Compound after oral administration at a dose of 3.3 mg/kg and I.C.E. value of 0.60;1/5; format: functional
Mus musculus [5] = test: Curative activity of the Compound after Subcutaneous administration at a dose of 0.42 mg/kg and I.C.E. value of 0.82; 8/10; format: functional
Mus musculus [6] = test: Curative activity of the Compound after oral administration at a dose of 6.6 mg/kg and I.C.E. value of 0.60; 2/5; format: functional
Mus musculus [7] = test: Fraction of mice that were cured after subcutaneous administration at a dose of 106 mg/kg and I.C.E. value of 0.82; format: functional
Mus musculus [8] = test: Fraction of mice that were cured after subcutaneous administration at a dose of 53 mg/kg and I.C.E. value of 0.82; format: functional
Mus musculus [9] = test: Curative activity of the Compound after Subcutaneous administration at a dose of 3.3 mg/kg and I.C.E. value of 0.82; 10/10; format: functional
Mus musculus [10] = test: Fraction of mice that were cured after oral administration at a dose of 26 mg/kg and I.C.E. value of 0.56; format: functional
Mus musculus [11] = test: Curative activity of the Compound after Subcutaneous administration at a dose of 53 mg/kg and I.C.E. value of 0.82; […]; format: functional
Mus musculus [12] = test: Fraction of mice that were cured after subcutaneous administration at a dose of 0.42 mg/kg and I.C.E. value of 0.82; format: functional
Mus musculus [13] = test: Curative activity of the Compound after oral administration at a dose of 106 mg/kg and I.C.E. value of 0.60; 10/10; format: functional
Mus musculus [14] = test: Fraction of mice that were cured after oral administration at a dose of 0.83 mg/kg and I.C.E. value of 0.56; format: functional
Mus musculus [15] = test: Curative activity of the Compound after oral administration at a dose of 0.83 mg/kg and I.C.E. value of 0.60; format: functional
Mus musculus [16] = test: Fraction of mice that were cured after oral administration at a dose of 13 mg/kg and I.C.E. value of 0.56; format: functional
Mus musculus [17] = test: Curative activity of the Compound after Subcutaneous administration at a dose of 1.67 mg/kg and I.C.E. value of 0.82; 19/20; format: functional
Mus musculus [18] = test: Fraction of mice that were cured after subcutaneous administration at a dose of 13 mg/kg and I.C.E. value of 0.82; format: functional
Mus musculus [19] = test: Curative activity of the Compound after Subcutaneous administration at a dose of 212 mg/kg ( T-Toxic) and I.C.E. value of 0.82; 5/10 and 5 toxic; format: ADME, organism-based; set-up: dose 212 mg/kg, route subcutaneous; conditions: in vivo, sc
Mus musculus [20] = test: Fraction of mice that were cured after oral administration at a dose of 1.67 mg/kg and I.C.E. value of 0.56; format: functional
Mus musculus [21] = test: Fraction of mice that were cured after oral administration at a dose of 53 mg/kg and I.C.E. value of 0.56; format: functional
Mus musculus [22] = test: Fraction of mice that were cured after subcutaneous administration at a dose of 6.6 mg/kg and I.C.E. value of 0.82; format: functional
Mus musculus [23] = test: Curative activity of the Compound after Subcutaneous administration at a dose of 0.83 mg/kg and I.C.E. value of 0.82;20/20; format: functional
Mus musculus [24] = test: Fraction of mice that were cured after subcutaneous administration at a dose of 424 mg/kg and I.C.E. value of 0.82; format: functional
Mus musculus [25] = test: Curative activity of the Compound after oral administration at a dose of 26 mg/kg and I.C.E. value of 0.60; 15/15; format: functional
Mus musculus [26] = test: Curative activity of the Compound after oral administration at a dose of 1.67 mg/kg and I.C.E. value of 0.60; format: functional
[27] = test system: Trypanosoma brucei rhodesiense; test: In Vitro measurement of inhibition of Leucine uptake in cell culture of Trypanosoma rhodesiense.; format: functional; conditions: read-out: ID50 (the source's name)
Outline: (§1)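 Trypanosomes harvested from infected rats, cultured 3 h with several concentrations of drug, usually 0.1–100 µg/mL. Radiolabeled L-leucine uptake measured. ID50 is the concentration in µg/mL giving 50% inhibition of incorporation.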

Mus musculus [28] = test: Fraction of mice that were cured after oral administration at a dose of 212 mg/kg and I.C.E. value of 0.56; format: functional
Mus musculus [29] = test: Trypanocidal Activity at I.C.E. value 0.56 when administered perorally.; format: functional
Mus musculus [30] = test: Fraction of mice that were cured after oral administration at a dose of 106 mg/kg and I.C.E. value of 0.56; format: functional
Mus musculus [31] = test: Fraction of mice that were cured after subcutaneous administration at a dose of 0.83 mg/kg and I.C.E. value of 0.82; format: functional
Mus musculus [32] = test: Curative activity of the Compound after oral administration at a dose of 424 mg/kg and I.C.E. value of 0.60; 10/10; format: functional
Mus musculus [33] = test: Curative activity of the Compound after oral administration at a dose of 53 mg/kg and I.C.E. value of 0.60; 5/5; format: functional
Mus musculus [34] = test: Curative activity of the Compound after Subcutaneous administration at a dose of 424 mg/kg ( T-Toxic)and I.C.E. value of 0.82; 4/20 and 16 toxic; format: ADME, organism-based; set-up: dose 424 mg/kg, route subcutaneous; conditions: in vivo, sc
[35] = test system: Trypanosoma brucei rhodesiense; test: In Vitro measurement of inhibition of thymidine uptake in cell culture of Trypanosoma rhodesiense.; format: functional; conditions: read-out: ID50 (the source's name)
Outline: (§2)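 Parasites harvested from infected rats and incubated 3 h across a drug concentration series, usually 0.1–100 µg/mL. Incorporation of radiolabeled thymidine measured. ID50 is the concentration (µg/mL) producing 50% inhibition.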

Mus musculus [36] = test: Curative activity of the Compound after oral administration at a dose of 13 mg/kg and I.C.E. value of 0.60; 10/10; format: functional
Mus musculus [37] = test: Fraction of mice that were cured after oral administration at a dose of 424 mg/kg and I.C.E. value of 0.56; format: functional
Mus musculus [38] = test: Trypanocidal Activity at I.C.E. value 0.82 when administered subcutaneously.; format: functional
Outline: (§3)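 Mice, in groups of five per dose, were given a standard inoculum of blood-stage T. rhodesiense that is lethal to all untreated controls, then dosed subcutaneously. Usually 11 dose levels were used (2^n × 0.42 mg/kg).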

Mus musculus [39] = test: Curative activity of the Compound after Subcutaneous administration at a dose of 53 mg/kg and I.C.E. value of 0.82; 9/10; format: functional
Mus musculus [40] = test: Fraction of mice that were cured after oral administration at a dose of 0.42 mg/kg and I.C.E. value of 0.56; format: functional
Mus musculus [41] = test: Fraction of mice that were cured after oral administration at a dose of 3.3 mg/kg and I.C.E. value of 0.56; format: functional
Mus musculus [42] = test: Fraction of mice that were cured after subcutaneous administration at a dose of 1.67 mg/kg and I.C.E. value of 0.82; format: functional
Mus musculus [43] = test: Curative activity of the Compound after oral administration at a dose of 212 mg/kg and I.C.E. value of 0.60; 5/5; format: functional
Mus musculus [44] = test: Fraction of mice that were cured after subcutaneous administration at a dose of 26 mg/kg and I.C.E. value of 0.82; format: functional
Mus musculus [45] = test: Fraction of mice that were cured after subcutaneous administration at a dose of 212 mg/kg and I.C.E. value of 0.82; format: functional
Mus musculus [46] = test: Fraction of mice that were cured after subcutaneous administration at a dose of 3.3 mg/kg and I.C.E. value of 0.82; format: functional
Mus musculus [47] = test: Curative activity of the Compound after Subcutaneous administration at a dose of 106 mg/kg ( T-Toxic) and I.C.E. value of 0.82; 16/20 and 1 toxic; format: ADME, organism-based; set-up: dose 106 mg/kg, route subcutaneous; conditions: in vivo, sc
Mus musculus [48] = test: Trypanocidal Activity at I.C.E. value 0.20 when administered subcutaneously.; format: functional
Mus musculus [49] = test: Trypanocidal Activity at I.C.E. value 0.36 when administered perorally.; format: functional
[50] = test system: Trypanosoma brucei rhodesiense; test: In Vitro measurement of inhibition of thymidine uptake in cell culture of Trypanosoma rhodesiense; format: functional; conditions: read-out: ID50 (the source's name); outline: as §2
Mus musculus [51] = test: Trypanocidal Activity at I.C.E. value 0.19 when administered perorally.; format: functional
Mus musculus [52] = test: Trypanocidal Activity at I.C.E. value 0.64 when administered subcutaneously.; format: functional; outline: as §3
[53] = test system: Trypanosoma brucei rhodesiense; test: In Vitro measurement of inhibition of leucine uptake in cell culture of Trypanosoma rhodesiense; format: functional; conditions: read-out: ID50 (the source's name); outline: as §1
Mus musculus [54] = test: Trypanocidal Activity at I.C.E. value 0.93 when administered subcutaneously.; format: functional; outline: as §3
Mus musculus [55] = test: Trypanocidal Activity at I.C.E. value 0.61 when administered perorally.; format: functional
Mus musculus [56] = test: Trypanocidal Activity at I.C.E. value 0.81 when administered subcutaneously.; format: functional; outline: as §3
[57] = test system: Trypanosoma brucei rhodesiense; test: In Vitro measurement of inhibition of Thymidine uptake in cell culture of Trypanosoma rhodesiense.; format: functional; conditions: read-out: ID50 (the source's name)
Mus musculus [58] = test: Trypanocidal Activity at I.C.E. value 0.38 when administered subcutaneously.; format: functional
Outline: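 Blood-stage T. rhodesiense infection came from a standard inoculum lethal to all untreated mice. Drug was given by subcutaneous injection to groups of five mice. Survival beyond 30 days counted as cure. […] Sub-curative doses scored 0, and data were normalized at each dose.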

Cc1ccc(S(=O)(=O)O)cc1.Cc1ccc(S(=O)(=O)[O-])cc1.Cc1ccc2n(c1)cc(-c1ccc(/C=N/NC(=N)N)cc1)[n+]2C
Survivors (Mus musculus [1]): 0
Fraction cured (Mus musculus [2]): 0.4
Survivors (Mus musculus [3]): 29
Survivors (Mus musculus [4]): 1
Survivors (Mus musculus [5]): 8
Survivors (Mus musculus [6]): 2
Fraction cured (Mus musculus [7]): 0.8
Fraction cured (Mus musculus [8]): 0.9
Survivors (Mus musculus [9]): 10
Fraction cured (Mus musculus [10]): 1
Survivors (Mus musculus [11]): 9
Fraction cured (Mus musculus [12]): 0.8
Survivors (Mus musculus [13]): 10
Fraction cured (Mus musculus [14]): 0
Survivors (Mus musculus [15]): 0
Fraction cured (Mus musculus [16]): 1
Survivors (Mus musculus [17]): 19
Fraction cured (Mus musculus [18]): 1
Survivors (Mus musculus [19]): 5
Fraction cured (Mus musculus [20]): 0
Fraction cured (Mus musculus [21]): 1
Fraction cured (Mus musculus [22]): 1
Survivors (Mus musculus [23]): 20
Fraction cured (Mus musculus [24]): 0.2
Survivors (Mus musculus [25]): 15
Survivors (Mus musculus [26]): 0
IC50 [27]: 0.5 µg/mL
Fraction cured (Mus musculus [28]): 1
CD50 (Mus musculus [29]): 6.6 mg/kg
Fraction cured (Mus musculus [30]): 1
Fraction cured (Mus musculus [31]): 1
Survivors (Mus musculus [32]): 10
Survivors (Mus musculus [33]): 5
Survivors (Mus musculus [34]): 4
IC50 [35]: 0.4 µg/mL
Survivors (Mus musculus [36]): 10
Fraction cured (Mus musculus [37]): 1
CD50 (Mus musculus [38]): 0.2 mg/kg
Survivors (Mus musculus [39]): 9
Fraction cured (Mus musculus [40]): 0
Fraction cured (Mus musculus [41]): 0.2
Fraction cured (Mus musculus [42]): 0.95
Survivors (Mus musculus [43]): 5
Fraction cured (Mus musculus [44]): 0.97
Fraction cured (Mus musculus [45]): 0.5
Fraction cured (Mus musculus [46]): 1
Survivors (Mus musculus [47]): 16

Br.CN(C)C(=N)N/N=C/c1ccc(-c2c([N+](=O)[O-])n3ccccc3[n+]2C)cc1.[Br-]
CD50 (Mus musculus [48]): 0.8 mg/kg
CD50 (Mus musculus [49]): 53 mg/kg

Br.C[n+]1c(COc2ccc(/C=N/NC3=NCCCN3)cc2)cn2cc(C(F)(F)F)ccc21.[Br-]
IC50 [50]: 0.4 µg/mL
CD50 (Mus musculus [51]): 106 mg/kg
CD50 (Mus musculus [52]): 1.6 mg/kg
IC50 [53]: 0.5 µg/mL

CCSc1ccc2n(c1)cc(-c1ccc(/C=N/NC(=N)N)cc1)[n+]2C.Cc1ccc(S(=O)(=O)O)cc1.Cc1ccc(S(=O)(=O)[O-])cc1
CD50 (Mus musculus [54]): 0.1 mg/kg

Br.Cc1ccc2n(c1)cc(COc1ccc(/C=N/NC(=N)N)cc1)[n+]2C.[Br-]
CD50 (Mus musculus [55]): 6.6 mg/kg
CD50 (Mus musculus [56]): 0.2 mg/kg

Br.CSC(=N)N/N=C/c1ccc(-c2cn3cc(C)ccc3[n+]2C)cc1.[Br-]
IC50 [57]: 4 µg/mL
CD50 (Mus musculus [58]): 26 mg/kg
IC50 [27]: > 10 µg/mL

Source: ChEMBL document CHEMBL1124947, “Cationic antiprotozoal drugs. Trypanocidal activity of 2-(4'-formylphenyl)imidazo[1,2-a]pyridinium guanylhydrazones and related derivatives of quaternary heteroaromatic compounds” (J Med Chem, 1990)
